In article PMC5733704 (Bioorganic & medicinal chemistry, 2017):
In brackets after ≈: the same amount, converted by molar mass. Entries after “also recorded” stand apart in the source; their conditions may differ. Blank lines part the entries; values can stand above or below the molecule they belong to.

Experiments:
AbFabI = AbFabI (Acinetobacter baumannii, UniProt A0ABX6CD96); assay: AbFabI enzyme inhibition, NADH fluorescence IC50 assay; assay type: biochemical; settings: for IC50: IC50 against AbFabI, 200 nM AbFabI, 300 μM crotonyl-CoA, 200 μM NADH; for fold higher AbFabI IC50 than compound 23: relative to compound 23
SaFabI = biological target: T1, SaFabI (Staphylococcus aureus, UniProt Q6GI75); assay: SaFabI enzyme inhibition, NADPH fluorescence IC50 assay; assay type: biochemical; settings: for fold improvement in SaFabI IC50 compared to compound 1: relative to compound 1; for fold less potent than compound 8 (SaFabI IC50): relative to compound 8
T1 sequence (Q6GI75 1-256): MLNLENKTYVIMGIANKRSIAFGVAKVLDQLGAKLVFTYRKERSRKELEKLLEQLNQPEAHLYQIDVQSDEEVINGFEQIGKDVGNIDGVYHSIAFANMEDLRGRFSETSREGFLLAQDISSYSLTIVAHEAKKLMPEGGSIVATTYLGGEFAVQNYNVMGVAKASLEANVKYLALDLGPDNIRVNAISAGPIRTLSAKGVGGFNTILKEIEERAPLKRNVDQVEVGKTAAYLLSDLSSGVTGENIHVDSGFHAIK
In short: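 NADPH fluorescence was read at 340/460 nm. Test compound ranged 0.4 nM–200 μM. Percent inhibition came from 10-min slopes versus DMSO control. At least two independent runs, each in duplicate. Interference was checked before substrate addition.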

A. baumannii strain 2208 [1] = assay: Checkerboard MIC with colistin against A. baumannii strain 2208; assay type: cell-based
MDR A. baumannii = assay: Checkerboard MIC with colistin against MDR A. baumannii; assay type: cell-based
[2] = system: S. aureus strain RN4220 overexpressing SaFabI; assay: MIC, microbroth dilution, S. aureus RN4220 overexpressing SaFabI; assay type: cell-based; settings: versus native strain RN4220; 4-fold or higher indicates on-target
A. baumannii strain 2208 [3] = assay: Checkerboard MIC with polymixin B nonapeptide against A. baumannii strain 2208; assay type: cell-based
S. aureus = assay: MIC against S. aureus, stated across the strains tested; assay type: cell-based; settings: Staphylococcus aureus, read-out: MIC in S. aureus (across strains tested), in μM
[4] = system: S. aureus strain RN4220 overexpressing SaFabI; settings: control; cited from earlier work
[5] = system: E. coli strain BW25113 ΔTolC; assay: MIC, microbroth dilution, E. coli efflux pump mutant; assay type: cell-based; settings: Escherichia coli, BW25113, read-out: MIC E. coli TolC- strain, in μM

SMILES: O=C(Cc1ccccc1F)N1CCC(c2ccccc2)C1 (stereo not drawn) [Compound 2]
IC50 (AbFabI): < 10 µM
fold improvement in SaFabI IC50 compared to compound 1 (SaFabI): 2 fold

SMILES: COc1ccccc1C1CCN(C(=O)Cc2ccccc2F)C1 (stereo not drawn) [Compound 3]
fold less potent than compound 8 (SaFabI IC50) (SaFabI): 9 fold

SMILES: O=C(Cc1c(F)cccc1F)N1CCC(c2ccccc2)C1 (stereo not drawn) [Compound 6]
IC50 (AbFabI): < 10 µM
fold improvement in SaFabI IC50 compared to compound 1 (SaFabI): 5 fold

SMILES: CC(=O)Nc1ccc(/C=C/C(=O)N2CCC(c3ccc4c(c3)OCO4)C2)cn1 (stereo not drawn) [Compound 26]
Effect (A. baumannii strain 2208 [1]): did not show synergistic behavior; also recorded: No synergy

IC50 (AbFabI): < 10 µM
SMILES: COc1ccccc1C1CCN(C(=O)Cc2ccccc2Cl)C1 (stereo not drawn) [Compound 8]
Effect (MDR A. baumannii): Synergy

SMILES: COc1ccccc1C1CCN(C(=O)/C=C/c2ccc(NC(C)=O)cc2)C1 (stereo not drawn) [Compound 29]
AbFabI enzyme inhibitory activity (in words) (AbFabI): complete loss in enzyme inhibitory activity
SaFabI enzyme inhibitory activity (in words) (SaFabI): complete loss in enzyme inhibitory activity

AbFabI enzyme inhibitory activity (in words) (AbFabI): loss in activity
SMILES: CC(C)S(=O)(=O)c1ccc(CC(=O)N2CCC(c3ccc4c(c3)OCO4)C2)cc1 (stereo not drawn) [Compound 22]
SaFabI enzyme inhibitory activity (in words) (SaFabI): not tolerated

SMILES: O=C(Cc1ccccc1Cl)N1CCC(c2nccs2)C1 (stereo not drawn) [Compound 11]
Effect (A. baumannii strain 2208 [1]): did not show synergistic behavior; also recorded: No synergy

SMILES: CN(C)[C@@H]1C(O)=C(C(N)=O)C(=O)[C@@]2(O)C(O)=C3C(=O)c4c(O)cccc4[C@@](C)(O)[C@H]3C[C@@H]12 [tetracycline]
fold increase in MIC with S. aureus strain overexpressing SaFabI [2]: remained unchanged

SMILES: COc1ccccc1C1CCN(C(=O)Cc2c(F)cccc2F)C1 (stereo not drawn) [Compound 7]
Effect (A. baumannii strain 2208 [1]): excellent synergy
IC50 (AbFabI): < 10 µM
fold poorer SaFabI inhibitory activity compared to compound 6 (SaFabI; relative to compound 6): ~3 fold
fold less potent than compound 8 (SaFabI IC50) (SaFabI): 11 fold

SMILES: O=C(Cc1ccccc1Cl)N1CCC(c2ccccn2)C1 (stereo not drawn) [Compound 10]
Effect (A. baumannii strain 2208 [1]): did not show synergistic behavior; also recorded: No synergy/Synergy

SMILES: CN[C@@H]1[C@H](O[C@H]2[C@H](O[C@H]3[C@H](O)[C@@H](O)[C@H](N=C(N)N)[C@@H](O)[C@@H]3N=C(N)N)O[C@@H](C)[C@]2(O)C=O)O[C@@H](CO)[C@H](O)[C@H]1O [streptomycin]
fold increase in MIC with S. aureus strain overexpressing SaFabI [2]: remained unchanged

SMILES: O=C(N[C@H](CO)[C@H](O)c1ccc([N+](=O)[O-])cc1)C(Cl)Cl [chloramphenicol]
fold increase in MIC with S. aureus strain overexpressing SaFabI [2]: remained unchanged

IC50 (AbFabI): < 10 µM
SMILES: O=C(Cc1cccc(F)c1F)N1CCC(c2ccccc2)C1 (stereo not drawn) [Compound 4]

SMILES: CC(=O)Nc1ccc(/C=C/C(=O)N2CCC(c3ccccn3)C2)cn1 (stereo not drawn) [Compound 28]
Effect (A. baumannii strain 2208 [1]): did not show synergistic behavior; also recorded: No synergy
fold higher AbFabI IC50 than compound 23 (AbFabI): 15 to 40 fold

SMILES: O=C(Cc1ccccc1Cl)N1CCC(c2ccccc2)C1 (stereo not drawn) [Compound 1]
Effect (A. baumannii strain 2208 [3]): Synergy
IC50 (AbFabI): < 10 µM
Effect (MDR A. baumannii): Synergy
MIC (S. aureus): 42 to 84 µM (≈ 12.6 to 25.2 µg/mL)

SMILES: O=C(Cc1ccccc1Cl)N1CCC(c2ccc3c(c2)OCO3)C1 (stereo not drawn) [Compound 12]
IC50 (AbFabI): < 10 µM
fold change in AbFabI IC50 compared to compound 1 (AbFabI; relative to compound 1): 2 to 3 fold
Effect (MDR A. baumannii): Synergy

SMILES: CC(=O)Nc1ccc(/C=C/C(=O)N2CCC(c3ccccc3)C2)cn1 (stereo not drawn) [Compound 23]
Effect (A. baumannii strain 2208 [1]): did not show synergistic behavior; also recorded: No synergy

SMILES: CC(=O)Nc1ccc(/C=C/C(=O)N2CCC(c3nccs3)C2)cn1 (stereo not drawn) [Compound 27]
Effect (A. baumannii strain 2208 [1]): did not show synergistic behavior; also recorded: No synergy
fold higher AbFabI IC50 than compound 23 (AbFabI): 15 to 40 fold

SMILES: CC[C@H]1OC(=O)[C@H](C)[C@@H](O[C@H]2C[C@@](C)(OC)[C@@H](O)[C@H](C)O2)[C@H](C)[C@@H](O[C@@H]2O[C@H](C)C[C@H](N(C)C)[C@H]2O)[C@](C)(O)C[C@@H](C)C(=O)[C@H](C)[C@@H](O)[C@]1(C)O [erythromycin]
fold increase in MIC with S. aureus strain overexpressing SaFabI [2]: remained unchanged

SMILES: Oc1cc(Cl)ccc1Oc1ccc(Cl)cc1Cl [triclosan]
fold increase in MIC with S. aureus strain overexpressing FabI [4]: 8 fold

SMILES: COc1ccccc1C1CCN(C(=O)/C=C/c2ccc(NC(C)=O)nc2)C1 (stereo not drawn) [Compound 24]
Effect (A. baumannii strain 2208 [3]): Synergy
IC50 (AbFabI): < 10 µM
Effect (MDR A. baumannii): Synergy
MIC [5]: 2 µM (≈ 0.731 µg/mL)

SMILES: COc1ccc(C2CCN(C(=O)Cc3ccccc3Cl)C2)cc1 (stereo not drawn) [Compound 9]
fold less potent than compound 8 (SaFabI IC50) (SaFabI): 25 fold

SMILES: COc1ccccc1C1CCN(C(=O)Cc2cccc(F)c2F)C1 (stereo not drawn) [Compound 5]
fold less potent than compound 8 (SaFabI IC50) (SaFabI): 6 fold
